# Bioassay records from PubChem BioAssay.
# Mdm2 MdmX PPI – inhibitors of human Mdm2-MdmX association, primary screen, cell-based, luminescence, split luciferase, SaOS-2, uHTS; Protein Mdm4 (Homo sapiens) + E3 ubiquitin-protein ligase Mdm2 (Homo sapiens), …; SaOS-2 split-luciferase Mdm2/MdmX complementation; inhibition, % at 8 µM; actives 3% (n = 330,000);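 active = inhibition of at least 50% at 8 µM in the primary screen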
# Target sequence (O15151 whole entry, looked up): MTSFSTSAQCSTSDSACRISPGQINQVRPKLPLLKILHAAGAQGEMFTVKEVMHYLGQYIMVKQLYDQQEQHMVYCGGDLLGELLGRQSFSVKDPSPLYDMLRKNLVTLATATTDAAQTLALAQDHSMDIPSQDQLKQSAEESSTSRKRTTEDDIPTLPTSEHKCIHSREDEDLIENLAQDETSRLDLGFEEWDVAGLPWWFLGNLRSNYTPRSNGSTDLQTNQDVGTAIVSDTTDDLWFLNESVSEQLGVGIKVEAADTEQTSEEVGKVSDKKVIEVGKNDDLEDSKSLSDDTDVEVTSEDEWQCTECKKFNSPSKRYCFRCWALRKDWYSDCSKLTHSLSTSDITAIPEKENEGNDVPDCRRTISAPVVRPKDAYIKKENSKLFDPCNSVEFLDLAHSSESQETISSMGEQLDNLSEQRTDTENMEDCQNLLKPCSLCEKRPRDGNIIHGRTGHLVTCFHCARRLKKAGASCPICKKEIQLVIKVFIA
# Target sequence (Q00987 whole entry, looked up): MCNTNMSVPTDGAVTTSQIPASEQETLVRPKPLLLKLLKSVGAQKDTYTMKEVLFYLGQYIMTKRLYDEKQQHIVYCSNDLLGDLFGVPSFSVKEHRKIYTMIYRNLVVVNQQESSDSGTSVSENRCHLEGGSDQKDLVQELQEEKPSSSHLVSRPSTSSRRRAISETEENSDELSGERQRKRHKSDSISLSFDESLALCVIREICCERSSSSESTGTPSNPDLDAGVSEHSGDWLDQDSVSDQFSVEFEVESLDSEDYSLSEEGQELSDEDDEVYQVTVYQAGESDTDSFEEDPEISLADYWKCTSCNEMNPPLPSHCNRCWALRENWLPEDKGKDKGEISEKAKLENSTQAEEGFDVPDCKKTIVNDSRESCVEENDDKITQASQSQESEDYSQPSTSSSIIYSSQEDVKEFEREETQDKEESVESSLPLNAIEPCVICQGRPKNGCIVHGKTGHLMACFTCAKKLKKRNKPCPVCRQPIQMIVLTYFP
# T cruzi repl – inhibitors of intracellular T. cruzi growth, primary screen, luminescence, NIH3T3 host cells | inhibition, % (no concentration beside the values) | actives 1.4% (n = 300,000) | T. cruzi beta-gal in NIH3T3, 90 h | AID 1885, 2009;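 active = mean inhibition across valid replicates above about 55%, limit read from the data; inconclusive = mean below that limit but half or more replicates reach it; inactive = mean below it, under half of replicates reach it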;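 note: signal also drops with host cell toxicity which is not excluded here; 0% = plate median of DMSO wells and 100% = zero luminescence signal; higher percent means less beta-gal luminescence so fewer parasites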
#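 assay system = mouse NIH/3T3 fibroblasts infected with β-gal-expressing T. cruzi Tulahuen C4 | input = 5,000 NIH/3T3 host cells per well | buffer or medium = DMEM plus 2% FBS | timing = 3 h host attachment, then at least 90 h co-culture | measured by = GalScreen luminescence, 60 min | evaluation = luminescence reflecting intracellular parasite burden, expressed as percent inhibition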
# SKKanGAS inh – S. pyogenes SKKanGAS growth inhibitors in kanamycin, primary screen, streptokinase expression inhibitor project, SKKanGAS strain, BacTiter-Glo luminescence | 6 h | inhibition, % at 7.5 µM | actives 1.3% (n = 300,000);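 active = mean replicate score, as percent of positive control median, at least 50; inconclusive = mean below 50 but one replicate at or above 50; inactive = mean and every replicate below 50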;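 note: strain carries kanamycin resistance gene driven by streptokinase promoter and grows in 40 µg/ml kanamycin; loss of luminescence reflects streptokinase promoter inhibition or plain growth inhibition; 0% = median of DMSO wells and 100% = positive control at its reference dose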
# CSC inhib – cancer stem cell viability inhibitors, primary screen, luminescence; cancer stem cell-like cells viability; inhibition, % at 7.5 µM; actives 1.1% (n = 300,000); in the data active = inhibition above about 75%; inconclusive = no clear call, values can overlap the other calls; tested in HMLE shEcad cells
# Beta apoptosis – inhibitors of cytokine-induced beta cell apoptosis, primary screen, luminescence | INS-1E cytokine-induced death, ATP luminescence, 48 h; percent of positive-control rescue, neutral wells zero | protection from apoptosis, % (test concentration not listed) | actives 0.8% (n = 300,000) | AID 435005, 2010;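 active = Every replicate reaches about 75%, or at least half do and their mean reaches it too, limit read from the data; inconclusive = At least half of replicates reach the limit but their mean does not; inactive = Under half of replicates reach the limit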;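 note: 0% = cytokine-treated negative control wells and 100% = positive control rescue; higher means more ATP so stronger rescue from cytokine killing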
# Calb FLC – C. albicans growth inhibition with fluconazole, primary screen, CaCi-2 strain, Alamar Blue fluorescence; C. albicans CaCi-2 (fluconazole-resistant clinical isolate) + fluconazole, 48 h; growth inhibition, % (no concentration beside the values); actives 0.57% (n = 300,000); AID 1979, 2009;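 active = growth inhibition above about 58% in most replicates, limit read from the data, passing the limit was not always enough; inconclusive = exactly half the replicates above a set limit; inactive = most replicates below a set limit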;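 note: all wells also contain fluconazole at 8 µg/ml as a sub-toxic cotreatment; 0% = median of DMSO wells and 100% = median of geldanamycin control wells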
# * hit, by the source's call; ? = inconclusive; · = no result given. Most compounds without a hit are left out; they make up all but 5.7% or so of the library.
SMILES,Mdm2 MdmX PPI,T cruzi repl,SKKanGAS inh,CSC inhib,Beta apoptosis,Calb FLC
CCN1CCN(CC(O)COCCOc2ccc(Br)cc2)CC1 (configuration not stated),14,21,-12,24,-5,-1
CCc1ccc(NC(=S)NC2CC3CCCC(C2)N3Cc2cccs2)cc1 (configuration not stated),41,56*,4,·,·,-19
CCCN(CC1CC1)c1nc(N)c(C#N)c(CC#N)c1C#N,7,7,0,6,-8,-2
Cn1c2ccccc2c(=O)c2ccc(C#Cc3ccc(N)cc3)cc21,20,33,70*,61,29,-26
COC(=O)C1=CN(Cc2ccc(F)cc2)C=C(C(=O)OC)C1c1cc(OC)c(OC)c(OC)c1,15,16,0,-1,-2,-8
COc1cc(Br)cc(/C=N/NC(=O)Cc2ccccc2)c1O,40,-11,109*,10,20,0
O=C(COc1ccc(Br)cc1)NCCNC(=O)c1ccncc1,-16,-4,-16,-2,3,-11
O=c1cc(O)c2c(=O)n(C3CCCCC3)c3ccccc3c2o1,17,-2,27,-3,5,1
OC(COc1cccc2ccccc12)CN1CCN(c2ccc(Cl)cc2)CC1 (configuration not stated),24,-1,57*,77*,-2,9
O=C(O)C1=C[C@H](c2ccc(C(F)(F)F)cc2)C[C@H](OCCCCO)O1,-16,-13,7,0,-5,-9
CCN(CC(=O)NCc1ccc(Cl)cc1)C(=O)COc1cccc(Cl)c1,4,-11,3,-7,-6,6
COc1ccccc1NC(=O)Nc1nc(CC(=O)N2CCN(c3ccccc3)CC2)cs1,21,7,16,11,14,-13
CCN(Cc1ccccc1)C(=O)c1[nH]c2ccc(OC)cc2c1C,-16,16,-9,·,·,0
O=C(Nc1cc(-c2ccccc2)[nH]n1)c1ccc(Cl)cc1,1,6,75*,60,-1,-1
O=C(CN1C(=O)NC2(CCc3ccccc32)C1=O)NCCc1ccccc1 (configuration not stated),11,·,·,·,-1,·
COc1cc(/C=C(\C#N)c2ccccn2)cc(OC)c1O,11,-21,-4,26,4,49
OC(COC(c1ccc(Cl)cc1)c1ccc(Cl)cc1)CN1CCc2ccccc2C1 (configuration not stated),14,62*,17,36,1,-1
N#Cc1ccc(C(=O)Nc2nnc(-c3ccccn3)o2)cc1,0,-18,4,-3,2,6
CN(C)CCN(C(=O)C1CCN(S(=O)(=O)c2cccs2)CC1)c1nc2ccc(F)cc2s1,-7,49,39,·,1,-1
C=CCn1c(SC(C)CC)nc(O)cc1=O (configuration not stated),12,-11,52*,-1,-3,-3
O=C(CN(Cc1ccccc1)C(=O)CCC(=O)Nc1ccccn1)NCc1ccc(F)cc1,10,3,-2,7,-2,-7
COc1ccc(CCNC(=O)C2CCCN(S(=O)(=O)c3ccc(F)cc3)C2)cc1OC (configuration not stated),-24,-1,1,-3,-5,9
COCCn1c(=O)[nH]c(=O)c2cc(C(=O)c3cc(Cl)ccc3O)cnc21,20,-5,11,-5,3,89*
Cc1cc(C)c(S(=O)(=O)c2cc(F)ccc2C)c(Cl)n1,20,65*,7,-1,-7,2
Nc1nc(-c2ccccc2)c(N=Nc2ccccc2Cl)s1,27,31,-6,-6,5,101*
SMILES,Mdm2 MdmX PPI,T cruzi repl,SKKanGAS inh,CSC inhib,Beta apoptosis,Calb FLC
CN(Cc1c(F)cccc1Cl)C(=O)c1cc2ccccc2o1,-26,-4,18,5,99*,-7
O=C(Nc1ncc(Cc2ccc(SC(F)F)cc2)s1)c1ccccc1,30,-31,82*,68,9,-13
Cc1ccc(S(=O)(=O)N2CCC(=O)N(C(COCc3ccc(Cl)cc3)Cc3ccccc3)CC2)cc1 (configuration not stated),41,27,2,20,49,-2
Cc1ccccc1-c1ccc(Nc2ccc(N3CCOCC3)cc2)nn1,-15,70*,10,-6,1,-6
Cc1ccsc1C(=O)NN=C1CCCCCC1,4,1,-4,-6,0,-4
CCOC(=O)c1sc2nccc(N(C)C)c2c1N=CNOCc1c(F)cccc1Cl,31,70*,52*,35,·,-1
O=C(CSc1ccc(Cl)cc1)NC1=NN(c2ccccc2)C(=O)C1,-21,-9,77*,-3,0,-5
Nc1ccc(N=Nc2ccccc2)c2ccccc12,30,15,86*,81*,9,17
Cc1cc(C)c2c(-n3cccc3)c(C(=O)NNS(=O)(=O)c3ccc(Br)cc3)sc2n1,8,0,59*,7,-2,32
CCN(CC)S(=O)(=O)c1ccc(C(=O)NCCOC(=O)c2ccc(F)cc2F)cc1,1,-8,-9,-15,·,3
O=C(NCC1CCCN1S(=O)(=O)c1cccs1)c1ccc(F)cc1 (configuration not stated),16,5,-2,-8,-2,10
Cc1cc(=O)n2[nH]c(-c3ccc(C(C)(C)C)cc3)cc2n1,10,63*,7,7,3,25
COc1ccc(CCNC(=O)NCCc2c[nH]c3ccccc23)cc1OC,14,-15,-5,-7,0,5
CC12CCC(C(=O)Nc3nc4ccccc4s3)(OC1=O)C2(C)C (configuration not stated),-29,11,-5,-7,0,0
Cc1c(NC(=O)CN2CCN(c3ccc(F)cc3)CC2)c(=O)n(-c2ccccc2)n1C,14,-7,-5,-6,-1,3
O=C(CCC1CCCC1)c1c(O)c2ccccc2oc1=O,30,-12,54*,40,7,-4
CCc1ccc(OCC(=O)NC(NC(=S)Nc2ccc(C)cc2C)C(Cl)(Cl)Cl)cc1 (configuration not stated),19,31,68*,-9,95*,-14
COc1ccc(C(=O)Nc2c3c(nn2-c2ccc([N+](=O)[O-])cc2)CS(=O)(=O)C3)cc1,39,-6,52*,-6,·,6
CC(C)Oc1ccc(C(=O)OCC(=O)NC2CCCCCC2)cc1,-18,·,·,-14,-9,·
COc1ccc(C(=O)NC(=S)NNC(=O)c2ccncc2)cc1Br,17,·,·,·,2,·
CC(OC(=O)c1ccco1)C(=O)NCc1ccc2c(c1)OCO2 (configuration not stated),13,-4,2,·,-6,-10
Cc1ccc(O)c(C(=O)c2cc(C(=O)NCCc3ccccc3)c(=O)n(CCc3ccccc3)c2)c1,49,61*,12,4,-3,-4
